Active and inactive are the calls of the source. No cut-off for these calls is given here.
Tests used:
[1] = Inhibition of Methanobacterium thermoautotrophicum ODCase; set-up: species or system Methanothermobacter thermautotrophicus
[2] = Inhibition of Plasmodium falciparum ODCase
Homo sapiens [3] = species on record: Homo sapiens; assay: Inhibition of human ODCase upto 10 or 20 mM
In short: (§1)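 Enzyme was a truncated C-terminal portion of human UMP synthase, expressed in E. coli BL-21 with the His6 tag removed by thrombin. Stock (60 µM) was incubated overnight at 4 °C. Enzyme plus nucleotide ([…]) in 50 mM Tris pH 7.5, 1 mM DTT was followed by ITC at 37 °C. Started by a 5.7 µL injection of 5 mM OMP (20 µM final). Competitive Ki fit.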

[4] = Inhibition of human ODCase
Plasmodium falciparum [5] = assay: Inhibition of Plasmodium falciparum ODCase upto 10 or 20 mM
In short: (§2)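 Run by ITC at 37 °C. ODCase stock (60 µM in 50 mM Tris pH 7.5, 20 mM DTT, 40 mM NaCl) was held overnight at room temperature. Final mixture: 60 nM enzyme in degassed 50 mM Tris pH 7.4, 1 mM DTT, with nucleotide varied 0–20 mM. Started by a single 3.4 µL injection of 5 mM OMP. Competitive analysis by rate-equation fit and double-reciprocal plots.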

Plasmodium falciparum [6] = assay: Activity of Plasmodium falciparum ODCase; in short: as §2
Homo sapiens [7] = species on record: Homo sapiens; assay: Activity of human ODCase; in short: as §1
[8] = test system: Methanothermobacter thermautotrophicus; assay: Activity of Methanobacterium thermoautotrophcium ODCase
In short: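 Isothermal titration calorimetry at 55 °C. Enzyme stock (20 µM in 50 mM Tris pH 7.5, 20 mM DTT, 40 mM NaCl) was stabilized overnight at room temperature. Assay: 20 nM ODCase in 50 mM Tris pH 7.5, 1 mM DTT, with fixed nucleotide levels (0–20 mM). Started by a single injection of 5 mM OMP (40 µM final). Competitive Ki from rate fitting, checked by double-reciprocal plots.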

[9] = molecular target: T1, Orotidine 5'-phosphate decarboxylase (Saccharomyces cerevisiae S288c, UniProt P03962); assay: Inhibition of yeast ODCase
T1 sequence (P03962 whole entry): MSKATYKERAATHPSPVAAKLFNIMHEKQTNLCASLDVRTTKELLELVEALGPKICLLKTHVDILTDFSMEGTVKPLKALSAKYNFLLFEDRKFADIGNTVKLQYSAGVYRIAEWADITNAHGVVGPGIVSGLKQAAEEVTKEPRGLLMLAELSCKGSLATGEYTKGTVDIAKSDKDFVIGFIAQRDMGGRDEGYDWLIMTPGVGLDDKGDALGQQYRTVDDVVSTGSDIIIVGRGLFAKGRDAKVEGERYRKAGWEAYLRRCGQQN

Ki [1] | Ki [4] | Activity (Plasmodium falciparum [5]) | Structure (SMILES) | Ki [2] | further results
4.2 mM |  |  | Nc1nc2c(ncn2[C@@H]2O[C@H](COP(=O)(O)O)[C@@H](O)[C@H]2O)c(=O)[nH]1 | 2.1 mM | Activity (Homo sapiens [3]): inactive
3.3 mM | 8.7 mM |  | Cc1cn([C@H]2C[C@H](O)[C@@H](COP(=O)(O)O)O2)c(=O)[nH]c1=O | 10 mM | 
1.2 mM | 1.4 mM | inactive | Nc1ccn([C@@H]2O[C@H](COP(=O)(O)O)[C@@H](O)[C@H]2O)c(=O)n1 |  | 
 |  |  | O=C(O)c1cc(=O)[nH]c(=O)n1[C@@H]1O[C@H](COP(=O)(O)O)[C@@H](O)[C@H]1O |  | Km (Plasmodium falciparum [6]): 1.3 µM; kcat (Plasmodium falciparum [6]): 6.7 s⁻¹; Km (Homo sapiens [7]): 1.7 µM; kcat (Homo sapiens [7]): 8.1 s⁻¹; Km [8]: 4.8 µM; kcat [8]: 20.7 s⁻¹
> 10 mM | 7.4 mM | inactive | Nc1ncnc2c1ncn2[C@H]1C[C@H](O)[C@@H](COP(=O)(O)O)O1 |  | 
0.33 mM | 0.22 mM |  | O=c1ccn([C@@H]2O[C@H](COP(=O)(O)O)[C@@H](O)[C@H]2O)c(=O)[nH]1 | 0.21 mM | 
3.5 mM | 4.3 mM | inactive | Nc1ncnc2c1ncn2[C@@H]1O[C@H](COP(=O)(O)O)[C@@H](O)[C@H]1O |  | 
0.13 mM | 0.0007 mM |  | O=c1[nH]c(=O)c2ncn([C@@H]3O[C@H](COP(=O)(O)O)[C@@H](O)[C@H]3O)c2[nH]1 | 0.043 mM | Ki [9]: 400 nM

From ChEMBL document CHEMBL1140727, “Structural diversity and plasticity associated with nucleotides targeting orotidine monophosphate decarboxylase” (J Med Chem, 2008)
